pIC50: −log10 of the molar value. Calls of active or inactive are those of the source. The calls are words filed in the database; no cut-off is given here.
Legend:
[1] = system: HL-60; experiment: Induction of apoptosis in human HL60 cells assessed as hypodiploid cells level at 30 uM incubated for 24 hrs in presence of caspase-8 inhibitor z-IETD-fmk by flow cytometry; assay type: functional, cell-based
Procedure, shortened: (§1)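 HL-60 cells given 30 µM compound for 24 h, alone or with z-VAD-fmk (100 µM), z-DEVD-fmk, z-IETD-fmk or z-LEHD-fmk (each 50 µM). Propidium iodide staining, hypodiploid cells quantified by flow cytometry. Three independent experiments, each in triplicate.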

[2] = system: HL-60; experiment: Induction of procaspase-3 processing in human HL60 cells at 30 uM incubated for 24 hrs by immunoblotting method; assay type: functional, cell-based
Procedure, shortened: (§2)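 HL-60 cells (1 × 10⁶/mL) exposed to compound, harvested at 24 h. Lysed in Tris-HCl pH 7.4/Triton X-100 buffer with phosphatase and protease inhibitors, 15 min at 4 °C. Equal protein run on SDS-PAGE (7.5% PARP, 12.5% caspases) and immunoblotted on PVDF. β-Actin used as loading control.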

[3] = system: HL-60; experiment: Cell cycle arrest in human HL60 cells assessed as accumulation at G1 phase at 10 uM incubated for 24 hrs by flow cytometry (reference value: 48 +/- 1.6%); assay type: functional
[4] = system: HL-60; experiment: Induction of DNA fragmentation in human HL60 cells at 30 uM incubated for 24 hrs by agarose gel electrophoresis; assay type: functional, cell-based
Procedure, shortened: (§3)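 HL-60 cells treated with the indicated concentrations. Genomic DNA extracted, run on agarose gel and visualised under UV after ethidium bromide staining, looking for internucleosomal fragmentation.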

[5] = system: HL-60; experiment: Induction of apoptosis in human HL60 cells assessed as changes in nuclear morphology at 30 uM incubated for 24 hrs by fluorescence microscopy (reference value: 4.9 +/- 1.0%)
[6] = system: HL-60; experiment: Induction of caspase activation in human HL60 cells assessed as increase in PARP cleavage at 30 uM incubated for 24 hrs by immunoblotting method; assay type: functional, cell-based; procedure, shortened: as §2
[7] = system: HL-60; experiment: Cell cycle arrest in human HL60 cells assessed as accumulation at G2/M phase at 10 uM incubated for 24 hrs by flow cytometry (reference value: 33.2 +/- 2.1%); assay type: functional
[8] = Cytotoxicity against human proliferating PBMCs assessed as cell viability after 48 hrs at 30 uM by MTT assay; assay type: cell-based, PBMC; settings: read-out: Activity
Procedure, shortened: (§4)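 HL-60 cells, quiescent (fresh) PBMC and phytohemagglutinin-activated healthy human PBMC cultured 48 h over a concentration range of compound. Proliferation measured. Means ± SE of two independent experiments, each in triplicate.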

[9] = system: HL-60; experiment: Induction of apoptosis in human HL60 cells assessed as hypodiploid cells level incubated for 24 hrs in presence of 2 uM p38MAPK inhibitor SB203580 by flow cytometry; assay type: functional, cell-based
Procedure, shortened: (§5)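 HL-60 cells preincubated 1 h with PD98059 (10 µM), SP600125 (10 µM) or SB203580 (2 µM), then treated with compound. Hypodiploid (apoptotic) cells quantified by flow cytometry of propidium iodide-stained nuclei. Three independent experiments, each in triplicate.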

[10] = system: HL-60; experiment: Cell cycle arrest in human HL60 cells assessed as accumulation at G1 phase at 30 uM incubated for 24 hrs by flow cytometry (reference value: 48 +/- 1.6%); assay type: functional
[11] = target: T1, c-Jun N-terminal kinase, JNK (Homo sapiens) (UniProt P45983+P53779+P45984); experiment: Induction of JNK/SAPK phosphorylation in human HL60 cells after 30 mins by Western blotting; assay type: cell-based; settings: HL-60
Procedure, shortened: (§6)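 HL-60 cells (1 × 10⁶/mL) treated with compound (10–30 µM) for various times. Where used, PD98059 (10 µM) was added 1 h beforehand. Lysates run on 10% SDS-PAGE and immunoblotted for phosphorylated ERK 1/2, JNK/SAPK or p38MAPK. Blots stripped and reprobed for the total kinase as loading control.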

[12] = target: T1, c-Jun N-terminal kinase, JNK (Homo sapiens); experiment: Induction of JNK/SAPK phosphorylation in human HL60 cells after 6 hrs by Western blotting; assay type: cell-based; settings: HL-60; procedure, shortened: as §6
[13] = system: PBMC; experiment: Induction of MLL gene cleavage in human proliferating PBMCs at 30 uM incubated for 16 hrs by inverse PCR method; assay type: functional, cell-based
Procedure, shortened: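 Peripheral blood mononuclear cells exposed to 30 µM compound for 16 h. Genomic DNA digested with Xba I and circularised. Nested inverse PCR (MF1–MR1, then MF2–MR2). Wild-type MLL removed by Pvu II digestion before PCR to reveal rearrangement products.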

[14] = system: HL-60; experiment: Cell cycle arrest in human HL60 cells assessed as accumulation at S phase at 30 uM incubated for 24 hrs by flow cytometry (reference value: 16.7 +/- 0.5%); assay type: functional
[15] = target: T2, Mitogen-activated protein kinase; ERK1/ERK2 (Homo sapiens) (UniProt P27361+P28482); experiment: Induction of ERK1/2 phosphorylation in human HL60 cells after 6 hrs by Western blotting; assay type: cell-based; settings: HL-60; procedure, shortened: as §6
T2 sequence (P27361 whole entry, looked up): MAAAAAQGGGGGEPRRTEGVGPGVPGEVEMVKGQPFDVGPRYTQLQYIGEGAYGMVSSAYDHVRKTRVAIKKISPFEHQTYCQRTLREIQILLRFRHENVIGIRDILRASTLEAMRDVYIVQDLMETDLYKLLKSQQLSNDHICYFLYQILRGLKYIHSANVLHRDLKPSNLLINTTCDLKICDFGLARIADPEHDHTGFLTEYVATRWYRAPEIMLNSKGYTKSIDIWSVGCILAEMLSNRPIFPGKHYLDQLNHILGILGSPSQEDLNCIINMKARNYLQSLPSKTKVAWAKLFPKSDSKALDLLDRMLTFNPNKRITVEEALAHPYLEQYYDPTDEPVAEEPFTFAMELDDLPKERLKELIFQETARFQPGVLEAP
T2 sequence (P28482 whole entry, looked up): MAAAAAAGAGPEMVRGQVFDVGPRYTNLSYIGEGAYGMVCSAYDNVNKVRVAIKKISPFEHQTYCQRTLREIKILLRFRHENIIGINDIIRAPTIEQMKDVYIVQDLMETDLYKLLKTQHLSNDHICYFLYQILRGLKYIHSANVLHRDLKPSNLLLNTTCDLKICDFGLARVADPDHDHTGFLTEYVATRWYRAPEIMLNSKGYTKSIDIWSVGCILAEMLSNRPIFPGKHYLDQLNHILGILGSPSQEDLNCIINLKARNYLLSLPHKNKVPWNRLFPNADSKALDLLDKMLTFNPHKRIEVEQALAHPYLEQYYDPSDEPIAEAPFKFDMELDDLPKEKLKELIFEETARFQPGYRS

[16] = Cytotoxicity against human HL60/MX1 cells after 72 hrs by MTT assay; assay type: functional, cell-based; settings: HL60/MX1, 72 h
Procedure, shortened: (§7)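 MTT colorimetric assay on HL-60 and HL-60/MX1 cells (RPMI 1640, 10% heat-inactivated FBS), 72 h exposure, absorbance 570 nm. IC50 obtained graphically by curve fitting. Means ± S.E. of three independent experiments, each in triplicate.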

[17] = system: HL-60; experiment: Cell cycle arrest in human HL60 cells assessed as accumulation at subG1 phase at 10 uM incubated for 24 hrs by flow cytometry (reference value: 2.3 +/- 0.5%); assay type: functional
[18] = system: HL-60; experiment: Induction of apoptosis in human HL60 cells assessed as incidence of condensed and fragmented chromatin at 30 uM incubated for 24 hrs by fluorescent microscopy; assay type: functional, cell-based
[19] = system: HL-60; experiment: Cell cycle arrest in human HL60 cells assessed as accumulation at S phase at 10 uM incubated for 24 hrs by flow cytometry (reference value: 16.7 +/- 0.5%); assay type: functional
[20] = system: HL-60; experiment: Cell cycle arrest in human HL60 cells assessed as accumulation at G2/M phase at 30 uM incubated for 24 hrs by flow cytometry (reference value: 33.2 +/- 2.1%); assay type: functional
[21] = target: T3, MAP kinase p38 (Homo sapiens) (UniProt O15264+Q15759+Q16539+P53778); experiment: Induction of p38MAPK phosphorylation in human HL60 cells after 30 mins by Western blotting; assay type: cell-based; settings: HL-60; procedure, shortened: as §6
[22] = system: HL-60; experiment: Induction of DNA fragmentation in human HL60 cells at 10 uM incubated for 24 hrs by agarose gel electrophoresis; assay type: functional, cell-based; procedure, shortened: as §3
[23] = system: HL-60; experiment: Increase in apoptosis in human HL60 cells assessed as hypodiploid cells level incubated for 24 hrs in presence of 10 uM MEK1/2 inhibitor PD98059 by flow cytometry (reference value: 15%); assay type: functional; procedure, shortened: as §5
[24] = system: HL-60; experiment: Induction of apoptosis in human HL60 cells assessed as hypodiploid cells level at 30 uM incubated for 24 hrs in presence of caspase inhibitor z-VAD-fmk by flow cytometry; assay type: functional, cell-based; procedure, shortened: as §1
[25] = target: T3, MAP kinase p38 (Homo sapiens); experiment: Induction of p38MAPK phosphorylation in human HL60 cells after 4 hrs by Western blotting; assay type: cell-based; settings: HL-60; procedure, shortened: as §6
[26] = system: HL-60; experiment: Induction of procaspase-6 processing in human HL60 cells at 30 uM incubated for 24 hrs by immunoblotting method; assay type: functional, cell-based; procedure, shortened: as §2
[27] = system: HL-60; experiment: Cytotoxicity against human HL60 cells after 72 hrs by MTT assay; assay type: functional, cell-based; settings: HL-60, 72 h; procedure, shortened: as §7
[28] = target: T2, Mitogen-activated protein kinase; ERK1/ERK2 (Homo sapiens); experiment: Induction of ERK1/2 phosphorylation in human HL60 cells after 30 mins by Western blotting; assay type: cell-based; settings: HL-60; procedure, shortened: as §6
[29] = system: HL-60; experiment: Induction of apoptosis in human HL60 cells assessed as hypodiploid cells level incubated for 24 hrs in presence of 10 uM JNK/SAPK inhibitor SP600125 by flow cytometry; assay type: functional, cell-based; procedure, shortened: as §5
[30] = system: HL-60; experiment: Cytotoxicity against human HL60 cells assessed as cell viability after 48 hrs at 30 uM by MTT assay; assay type: functional; settings: HL-60, 48 h, read-out: Activity; procedure, shortened: as §4
[31] = system: HL-60; experiment: Induction of Bid protein cleavage in human HL60 cells at 30 uM incubated for 24 hrs by Western blotting method; assay type: functional, cell-based; procedure, shortened: as §2
[32] = system: HL-60; experiment: Induction of apoptosis in human HL60 cells assessed as hypodiploid cells level at 30 uM incubated for 24 hrs in presence of caspase-9 inhibitor z-LEHD-fmk by flow cytometry; assay type: functional, cell-based; procedure, shortened: as §1
[33] = target: T2, Mitogen-activated protein kinase; ERK1/ERK2 (Homo sapiens); experiment: Induction of ERK1/2 phosphorylation in human HL60 cells after 30 mins in presence of 10 uM MEK1/2 inhibitor PD98059 by Western blotting; assay type: cell-based; settings: HL-60; procedure, shortened: as §6
[34] = system: HL-60; experiment: Induction of procaspase-8 hydrolysis in human HL60 cells at 30 uM incubated for 24 hrs by immunoblotting method; assay type: functional, cell-based; procedure, shortened: as §2
[35] = system: HL-60; experiment: Induction of procaspase-7 processing in human HL60 cells at 30 uM incubated for 24 hrs by immunoblotting method; assay type: functional, cell-based; procedure, shortened: as §2
[36] = system: HL-60; experiment: Induction of p21'Cip1 protein expression in human HL60 cells at 30 uM incubated for 24 hrs by Western blotting method; assay type: functional, cell-based; procedure, shortened: as §2
[37] = system: HL-60; experiment: Induction of cytochrome-c release in human HL60 cells at 30 uM incubated for 24 hrs by immunoblotting method; assay type: functional, cell-based
Procedure, shortened: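 HL-60 cells treated 24 h with 30 µM compound. Cytosolic extracts immunoblotted for cytochrome c released from mitochondria. β-Actin used as loading control.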

[38] = system: HL-60; experiment: Induction of cyclin D1 protein expression in human HL60 cells at 30 uM incubated for 24 hrs by Western blotting method; assay type: functional, cell-based; procedure, shortened: as §2
[39] = system: HL-60; experiment: Induction of procaspase-9 cleavage in human HL60 cells at 30 uM incubated for 24 hrs by immunoblotting method; assay type: functional, cell-based; procedure, shortened: as §2
[40] = system: HL-60; experiment: Cell cycle arrest in human HL60 cells assessed as accumulation at subG1 phase at 30 uM incubated for 24 hrs by flow cytometry (reference value: 2.3 +/- 0.5%); assay type: functional
[41] = system: HL-60; experiment: Induction of apoptosis in human HL60 cells assessed as hypodiploid cells level at 30 uM incubated for 24 hrs in presence of caspase-3 and -7 inhibitor z-DEVD-fmk by flow cytometry; assay type: functional, cell-based; procedure, shortened: as §1
[42] = system: HL-60; experiment: Cytotoxicity against human HL60 cells at 100 uM after 72 hrs by MTT assay

## COC(=O)c1c(C)c(C)cc2c(=O)cc(-c3ccccc3C)oc12
[1]
  Activity: inactive
[2]
  Activity: Active
[3]
  Activity: 53%
[4]
  Activity: Active
[5]
  Activity: 26.9%
[6]
  Activity: Active
[7]
  Activity: 24.4%
[8]
  viability at 48 h, 30 µM: 75%
[9]
  Activity: Active
[10]
  Activity: 48.1%
[11]
  Activity: Active
[12]
  Activity: Active
[13]
  Activity: Active
[14]
  Activity: 7.6%
[15]
  Activity: Active
[16]
  pIC50: 4.72
[17]
  Activity: 5.5%
[18]
  Activity: Active
[19]
  Activity: 16.6%
[20]
  Activity: 11.8%
[21]
  Activity: Active
[22]
  Activity: Active
[23]
  Activity: 25%
[24]
  Activity: inactive
[25]
  Activity: inactive
[26]
  Activity: Active
[27]
  pIC50: 5.00
[28]
  Activity: Active
[29]
  Activity: Active
[30]
  viability at 30 µM: 25%
[31]
  Activity: Active
[32]
  Activity: inactive
[33]
  Activity: inactive
[34]
  Activity: Active
[35]
  Activity: Active
[36]
  Activity: Active
[37]
  Activity: Active
[38]
  Activity: Active
[39]
  Activity: Active
[40]
  Activity: 28.5%
[41]
  Activity: inactive
[42]
  Activity: Active

— ChEMBL document CHEMBL2169813, “Cell death triggered by synthetic flavonoids in human leukemia cells is amplified by the inhibition of extracellular signal-regulated kinase signaling” (Eur J Med Chem, 2012)
